Source: PubChem BioAssay
An excerpt weighted towards active compounds, which were near 2.3% of everything screened.
Autophagy HCS: autophagy modulation, high-content screen; calls only at 10 µM (by protocol); MEF GFP-LC3 puncta imaging; test concentration mostly 10 µM; 190,000 compounds, 0.98% hits; AID 463193;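 active means percentage of spot-positive cells more than 3 SD above its plate mean, without a fluorescence outlier flag or 80% toxicity; inconclusive means no clear call, values can overlap the other calls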;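 further: spot-positive cell cutoff set from DMSO-treated cells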
Insulin prom up: MIN6 insulin promoter up-regulation; AID 1625; 190,000 compounds, 0.3% hits; MIN6 insulin promoter-GFP reporter, high-content imaging; stronger effect = higher value; z-score at 5 µM;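 active means z-score above 3 at 5 µM with at least 500 cells counted in the well; inconclusive means wells under 500 cells, flagged as cytotoxic or low count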
ABCG2 inh: blocks JC-1 efflux by human ABCG2 transporter; Q9UNQ0; IgMXP3 cells, flow cytometry; inhibition, % at 6.6 µM; 190,000 compounds, 0.1% hits; AID 1325;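 active means inhibition above 80%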;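 further: 0% = DMSO and 100% = nicardipine control wells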
Target sequence (Q9UNQ0 whole entry, looked up): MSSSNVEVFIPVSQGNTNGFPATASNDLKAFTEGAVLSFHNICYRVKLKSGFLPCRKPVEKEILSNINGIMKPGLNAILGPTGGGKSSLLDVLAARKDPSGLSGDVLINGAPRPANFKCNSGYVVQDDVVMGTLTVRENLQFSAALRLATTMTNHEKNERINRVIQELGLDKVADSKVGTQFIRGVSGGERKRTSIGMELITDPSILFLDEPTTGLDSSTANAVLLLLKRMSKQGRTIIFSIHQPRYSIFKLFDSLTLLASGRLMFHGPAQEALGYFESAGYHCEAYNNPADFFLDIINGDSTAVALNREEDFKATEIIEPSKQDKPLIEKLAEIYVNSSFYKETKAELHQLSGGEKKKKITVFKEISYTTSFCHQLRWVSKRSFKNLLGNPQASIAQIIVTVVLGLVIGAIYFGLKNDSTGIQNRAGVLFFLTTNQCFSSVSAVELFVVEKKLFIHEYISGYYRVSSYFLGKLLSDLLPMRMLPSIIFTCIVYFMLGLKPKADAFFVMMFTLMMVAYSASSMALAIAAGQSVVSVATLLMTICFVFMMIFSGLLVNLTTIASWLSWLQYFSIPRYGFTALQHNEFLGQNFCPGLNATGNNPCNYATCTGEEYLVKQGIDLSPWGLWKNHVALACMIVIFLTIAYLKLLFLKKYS
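Read-out basis: Efflux inhibition in percent versus controls | Test system: ABCG2 IgMXP3 and barcoded ABCB1 CCRF-Adr cell mix | Quantity: 3 million cells/mL in well | Schedule: 10 min at 25 °C | Control set: Nicardipine as high control, DMSO as low control | Reagent: JC-1 as fluorescent efflux pump substrate | Signal: Flow cytometry of retained JC-1 fluorescence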
sdo1 growth: compounds rescuing growth of sdo1-depleted yeast, bone marrow failure model; 140,000 compounds, 0.21% hits; z-score at 10 µM; S. cerevisiae sdo1-depleted JHY4D growth rescue, OD600 30 h; stronger effect = higher value; pdr5 snq2 efflux-pump mutant strain; AID 817;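 active means z-score above 3 at both the 24 hr and the 30 hr optical density reads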;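 further: z-score against mean and SD of all compound wells on the same plate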
ROMK mod: human ROMK K+ channel modulation, primary screen; P48048; Tet-inducible ROMK, thallium flux fluorescence; actives lie on both sides; B-score at 10 µM; 130,000 compounds, 2% hits; AID 1918;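 active means signal ratio slope over the read window, or its plate-corrected B-score, at least 3 SD from the plate mean, either direction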;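 further: B-score of the F/F0 ratio slope over 7 to 12 s after thallium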
ABCB1 block: human ABCB1 inhibition, ABCG2 as counter-screen. P08183. CCRF-Adr cells, JC-1 efflux, flow cytometry. inhibition, % at 6.6 µM. 190,000 compounds, 0.067% hits; in the data active means inhibition above about 40%;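 further: 0% = vehicle and 100% = reference inhibitor; higher value means more JC-1 retained so stronger ABCB1 efflux block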
ROMK retest: retested hit modulating human ROMK potassium channel | shares compounds with ROMK mod | ROMK thallium flux, fluorescence ratio; stronger effect = lower value | normalized thallium flux (F/F0 slope) at 10 µM | 3,000 compounds, 54% hits;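 active means Flux at 10 µM at least 3 SD below or above vehicle control mean in one or both replicates; inconclusive means no clear call, values can overlap the other calls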
An asterisk follows results filed as active; i = inactive; ? = inconclusive; · = no result given; + = active, no number; [ ] = dose if it differs, or a comment.

SMILES	Autophagy HCS	Insulin prom up	ABCG2 inh	sdo1 growth	ROMK mod	ABCB1 block	ROMK retest
N#CC1=C(N)NC(SCc2ccc(Br)cc2)=C(C#N)C12CCCCC2	i	·	0.8	-1.17	-3.91*	0.1	0.0774
CS(=O)(=O)c1nc(-c2ccco2)cc(C(F)(F)F)n1	i	0.71	3.2	-1.02	-3.57*	0.5	0.0572*
CC1SC(C)C(=O)N(CC(=O)Nc2ccc([N+](=O)[O-])cc2)C1=O (stereo not drawn)	i	0.54	0.5	·	0.7	-0.1	·
COC(=O)C1CCN(C(=O)COC(=O)c2n[nH]c3ccccc23)CC1	i	·	2.2	1.67[6 µM]	-0.0642	0.7	0.0767
COc1cc(CNCC2CCCO2)ccc1OCC(N)=O (stereo not drawn)	i	0.15	1.8	·	0.339	-0.3	·
O=C1NC(c2ccccc2)=C(c2ccc3ccccc3n2)C(c2ccc(F)cc2)N1 (stereo not drawn)	i	-0.06	14.4	-1.16	-2.99*	1.9	0.0757
O=S(=O)(Nc1ccc(N2CCCCC2)cc1)c1ccc(F)c(F)c1	i	-0.02	6.4	-0.58	·	0.4	·
Cc1c(NC(=S)Nc2ccc(Cl)cc2)c(=O)n(-c2ccccc2)n1C	i	-0.12	1.4	·	0.633	0.0	·
CCOC(=O)C(=CNc1ccccc1N1CCOCC1)C(=O)OCC	·	-0.01	·	·	·	·	0.0643*
COc1ccc(OC)c(C2NC(=S)NC3=C2N2CCC3CC2)c1 (stereo not drawn)	i	0.55	0.7	·	2.95*	0.5	0.0744
CC1CCc2c(sc(NC(=S)NC(=O)c3ccccc3)c2C#N)C1 (stereo not drawn)	·	1.05	·	·	·	·	·
O=S(=O)(NCCSc1ccccn1)c1ccc(Br)cc1	i	0.36	-0.2	·	0.384	-0.2	·
CC(C)(C)c1cc(CCC(=O)NN)cc(C(C)(C)C)c1O	i	-0.72	0.7	·	-0.072	0.4	·
N/C(=N\OC(=O)C(c1ccccc1)c1ccccc1)c1ccccn1	i	·	0.0	-1.85	0.465	0.7	·
Cc1nn(Cc2ccccc2)c(Cl)c1/C=N/NC(=O)CNc1cccc(C(F)(F)F)c1	i	·	2.3	-1.26	·	0.1	·
Cn1cccc1/C=C1\SC(=S)N(NC(=O)c2ccccc2)C1=O	i	0.91	1.8	-0.79	-2.71*	0.2	0.0604*
O=C(C1CCN(CCCc2ccccc2)CC1)N(CCc1ccccc1)Cc1ccccc1	i	-1.44	2.9	-1.44	-5.02*	·	0.0505*
COc1ccc(N(CC(=O)N/N=C/c2ccco2)S(=O)(=O)c2ccccc2)cc1Cl	·	-0.27	·	·	·	·	·
CC(NC(=S)Nc1ccc(S(=O)(=O)N2CCOCC2)cc1)C1CC2CCC1C2 (stereo not drawn)	i	·	-8.9	-0.2	·	-1.1	·
O=C(NNC(=S)NC(=O)C12CC3CC(CC(C3)C1)C2)c1ccncc1	i	-0.27	8.4	-2.77	·	0.4	·
O=C(Nc1ccccc1C(F)(F)F)c1c(F)cccc1Cl	i	0.26	7.4	·	-1.14	0.7	·
c1ccc(-c2csc3ncnc(N4CCc5ccccc5C4)c23)cc1	i	0.23	15.8	-0.94	-0.934	1.3	·
CCN1CCN(C(=O)c2ccccc2N(Cc2ccccc2)S(=O)(=O)c2ccc(OC)cc2)CC1	·	-0.34	·	·	·	·	·
O=C(c1ccccc1)c1c2c(cc3sc4ccccc4[n+]13)-c1cccc3cccc-2c13	+	?	-9.1	-1.83	·	-0.5	0.0447*
COc1cc(/C=C(/C#N)C(=O)Nc2ccccc2)ccc1OCc1ccc(C(=O)O)cc1	i	·	3.8	·	-2.45*	0.2	0.0532*
SMILES	Autophagy HCS	Insulin prom up	ABCG2 inh	sdo1 growth	ROMK mod	ABCB1 block	ROMK retest
COCCOC(=O)/C(=C\c1cc(C(C)(C)C)c(O)c(C(C)(C)C)c1)C(C)=O	·	-0.63	·	·	·	·	0.0612*
O=C(NNC1CC(=O)N(c2ccccc2)C1=O)c1cccnc1 (stereo not drawn)	·	-0.09	·	·	·	·	0.0736
N=C1/C(=C\c2ccc(-c3cccc(C(=O)O)c3)o2)C(=O)N=C2SC=C(c3ccccc3)N12	·	0.04	·	·	·	·	0.0588*
COc1cc(N/C(N)=N/c2nc(C)cc(C)n2)c(OC)cc1Cl	i	-0.47	2.7	·	0.569	0.6	·
O=C(NCc1nnc2c3ccccc3c(-c3ccccc3)nn12)c1ccc(Cl)cc1	i	-0.29	11.9	-1.2	·	4.2	0.0725
COC(C[C@@H](O)CC(=O)COCc1ccccc1)OC	·	-0.09	·	·	·	·	·
Cn1nc(C(=O)N2CCN(C(c3ccccc3)c3ccccc3)CC2)c2ccccc2c1=O	·	0.33	·	·	·	·	0.06*
O=S(=O)(NC1=NCCCCC1)c1ccccc1Cl	·	0.24	·	·	·	·	·
CCC(c1nnnn1C(C)(C)CC)N(CCCN1CCOCC1)Cc1cc2cccc(C)c2[nH]c1=O (stereo not drawn)	i	1.76	0.4	1.24	-2.49	-0.7	·
CCN(CC)CCCN(C(=O)c1ccco1)c1nc(-c2ccc(C)cc2)cs1	i	-1.65	3.3	·	-3.48*	1.1	0.0567*
COc1ccc(C2=NOC(C(=O)NCc3ccco3)C2)cc1 (stereo not drawn)	i	0.4	4.5	-0.56	3.89*	0.2	?
CC(C)(C)c1ccc(-c2cn(-c3ccc(Br)cc3)c3[n+]2CCCS3)cc1	i	?	1.3	·	-2.54*	0.2	0.0553*
CN(C)c1ccc(/C=C/c2cccc[n+]2[O-])cc1	·	0.21	·	·	-4.41*	·	0.0539*
COc1ccc(OC)c(NC(=O)CSc2ncnc3c2cnn3-c2ccccc2Cl)c1	i	·	18.1	-0.89	-3.16*	4.5	0.0601*
CCCCNC(=O)C(=O)NCCCn1ccnc1	i	-0.11	0.5	·	0.429	0.4	·
O=C(Nc1cccc(S(=O)(=O)N2CCCCCC2)c1)c1ccc2c(c1)OCO2	i	0	25.5	-0.64	-3.57*	2.2	0.0768
COC(=O)c1ccccc1-c1ccc(/C=N/Nc2nc(N3CCCC3)nc(N3CCCC3)n2)o1	·	-0.18	·	·	·	·	?
CC(=O)C(Cc1ccccc1)NC(=O)CCl (stereo not drawn)	i	-0.5	0.3	·	-0.117	0.2	·
CN1CCN(/N=C/c2ccc(-c3ccc([N+](=O)[O-])cc3Cl)o2)CC1	i	2.64	16.7	·	-3.85*	1.3	0.0447*
COc1cccc(C(=O)O/N=C(\C)c2cnccn2)c1	i	-0.42	3.2	·	-3.6*	-0.6	0.0635*
O=C1C(=O)N(C2CCCC2)C(=O)N1Cc1c(F)cccc1Cl	i	-0.53	1.7	·	-0.0145	1.0	·
O=C(N/N=C/c1cn(Cc2ccccc2)c2ccccc12)c1cccnc1	i	0.14	16.6	0.55	·	2.5	·
Cc1ccc(N2CS(=O)(=O)/C(=C/N(C)C)C2=O)cc1	i	-0.19	-0.2	0.49	·	0.3	0.0818
